Results filed as inconclusive are left out. Activity calls are given as the source filed them.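 How the source made its calls: active means compounds raising caspase signal whose fitted half-maximal concentration lies at or below their highest valid tested dose; inconclusive means flat curve at 30 to 70% activity, or unreliable fit; inactive means the rest.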 Bounds are passed on as bounds.

Test system in the first experiment: not listed separately
As to the kind of experiment: Caspase-Glo signal, A1-expressing MEWO cells – cell-based, Trichostatin A priming, dry powder, A1 (Bcl2-A1) inhibitor project, dose response (AID 488914). As to conditions: MEWO cells TSA-primed, caspase-Glo luminescence, 3 h; at 135 µM (top of the series). In outline: (§1)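 Dosing: 100 nL compound added per well by pin transfer; system: human MEWO cells with A1 expression, Trichostatin A primed; measured by: Caspase-Glo luminescence, reagent diluted 1:1 in 50 mM HEPES; evaluation: caspase activity from luminescence signal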
As to `O=C(CCl)N=c1sccn1Cc1ccccc1Cl`, the caspase activation was 3.57% (inactive).
Turning to `CCSc1nnc(NC(=O)c2nc(S(=O)(=O)Cc3ccc(F)cc3)ncc2Cl)s1`, the caspase activation was -10.5% (inactive).
Still for that read-out and setting: the figure for `COc1cc(/C=C(/C#N)c2nc3ccccc3[nH]2)ccc1OCC(=O)Nc1ccccc1C(C)C` is 2.25% (inactive); for `Cn1c(=NC(=O)CCl)sc2ccccc21` it is -6.3% (inactive).
As for `Nc1nc(F)nc2c1ncn2[C@@H]1O[C@H](CO)[C@@H](O)[C@H]1O`, the caspase activation was -2.16% (inactive).
With `Cc1ccc(CS(=O)(=O)c2ncc(Cl)c(C(=O)Nc3nnc(C(C)C)s3)n2)cc1`, the caspase activation was -9.39% (inactive).
On the same count and under the same terms, with `Cc1cccc(CS(=O)(=O)c2ncc(Cl)c(C(=O)Nc3nnc(C(C)C)s3)n2)c1` the figure was -9.05% (inactive); with `CCc1nnc(NC(=O)c2nc(S(=O)(=O)Cc3ccccc3)ncc2Cl)s1`, -6.87% (inactive).
For the molecule `C=C1[C@@H](C)[C@H]2[C@H](Cc3ccccc3)NC(=O)[C@]23[C@H](OC(C)=O)/C=C/[C@](C)(O)C(=O)[C@@H](C)C/C=C/[C@H]3[C@@H]1O`, the caspase activation was 5.7% (inactive).

A further experiment deals with MEWO cells TSA-primed, caspase-Glo luminescence, 3 h. The description is as above.
Details: not given
Summed up:
as §1
In the case of `CC(=O)N[C@H]1[C@H](O[C@H]2CC[C@@]3(C)C(CC[C@]4(C)C3CC=C3[C@@H]5CC(C)(C)CC[C@]5(C(=O)OC5OCC(O)C(O)C5O)C(O)C[C@]34C)C2(C)C)O[C@H](COC2OCC(O)C(OC3OCC(O)C(O)C3O)C2O)[C@@H](O[C@@H]2O[C@@H](C)[C@H](O)[C@@H](O)[C@H]2O[C@@H]2O[C@@H](C)[C@H](O)[C@@H](O)[C@H]2O)[C@@H]1O` (stereo not given in full), the AC50 (as a rule, the concentration at which the activity in the assay is half-maximal) was 6.81 µM.
For `CC(C)(C)n1nc(-c2ccc(Cl)cc2)c2c(N)ncnc21`, the AC50 is > 135 µM (inactive).
Turning to `Cc1ccc(Sc2c([N+](=O)[O-])c(=O)n(C)c3ccccc23)cc1`, the AC50 is 16.8 µM.
On the same count and under the same terms, the figure for `C/C1=C/C(=O)O[C@@H]2C[C@@H](CC[C@H](C)/C=C\CC1)O[C@@](O)(C1CSC(=O)N1)C2` (stereo not given in full) is 0.632 µM; for `O=C(Oc1cccc(/C=N/Nc2nc(Nc3ccccc3)nc(N3CCOCC3)n2)c1)c1ccco1` it is 6.87 µM.
For the molecule `COc1cccc(C(=O)C(C#N)=C(SC)SC)c1`, the AC50 is 0.92 µM.
On to `COc1ccc(N(C(=O)CCl)C(C(=O)NCCc2ccccc2)c2cccs2)cc1Cl` (stereo not given), for which the AC50 is 10.6 µM.
As for `Cc1cc(C(=O)CCl)c(C)n1CCc1ccc(Cl)cc1`, the AC50 is 77.8 µM.
Consider `C=C1[C@@H](C)[C@H]2[C@H](Cc3ccccc3)NC(=O)[C@]23OC(=O)/C=C\[C@H](O)CCC[C@@H](C)C/C=C/[C@H]3[C@@H]1O`, for which the AC50 is 2.29 µM.
For the molecule `CCOC(=O)CSC1=N/C(=C/c2ccc(-n3cncn3)cc2)C(=O)N1C(C)=O`, the AC50 is 4.12 µM.
Regarding `Cc1c(CCOC(=O)c2ccc(N3CCOCC3)c([N+](=O)[O-])c2)sc[n+]1CC#N`, the AC50 was 13.1 µM.

For the origin of these results see PubChem BioAssay AID488914 (Broad Institute, 2010).
